This is a sample that favours compounds with a hit; in the whole collection about 2.2% have one here.
NF-kB expr up = compounds increasing NF-kB expression in human neuronal cells. fold change at 12.5 µM. NF-kB reporter expression; stronger effect = higher value. 1.6% of 190,000 active; in the data active = fold change above about 3.3
APP 5'UTR act = APP 5'UTR luciferase reporter activation. SH-SY5Y APP 5'UTR luciferase reporter, luminescence; zero percent = DMSO vehicle wells. 1% of 190,000 active. activation, % at 2 µM;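 active = activation above a set limit, based on mean plus 3 SD of controls, cut at about 140% in these data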
C8 TRAIL sens = caspase-8 TRAIL sensitization; AID 624354; 1% of 360,000 active; NB7+C8 cells + TRAIL, ATPlite viability luminescence; inhibition (viability loss, TRAIL sensitization), % at 10 µM;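 active = compounds causing at least 50% loss of cell viability in the single-dose screen, relative to plate controls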
FLuc inh counter = counter-screen for luciferase assay inhibitors: firefly luciferase inhibition; P08659; ATPLite firefly luciferase biochemical luminescence, 10 min; inhibition, % at 10 µM; 1.5% of 200,000 active; AID 1006;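 active = inhibition above about 50% when tested at 10 µM, limit read from the data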
Target sequence (P08659 whole entry, looked up): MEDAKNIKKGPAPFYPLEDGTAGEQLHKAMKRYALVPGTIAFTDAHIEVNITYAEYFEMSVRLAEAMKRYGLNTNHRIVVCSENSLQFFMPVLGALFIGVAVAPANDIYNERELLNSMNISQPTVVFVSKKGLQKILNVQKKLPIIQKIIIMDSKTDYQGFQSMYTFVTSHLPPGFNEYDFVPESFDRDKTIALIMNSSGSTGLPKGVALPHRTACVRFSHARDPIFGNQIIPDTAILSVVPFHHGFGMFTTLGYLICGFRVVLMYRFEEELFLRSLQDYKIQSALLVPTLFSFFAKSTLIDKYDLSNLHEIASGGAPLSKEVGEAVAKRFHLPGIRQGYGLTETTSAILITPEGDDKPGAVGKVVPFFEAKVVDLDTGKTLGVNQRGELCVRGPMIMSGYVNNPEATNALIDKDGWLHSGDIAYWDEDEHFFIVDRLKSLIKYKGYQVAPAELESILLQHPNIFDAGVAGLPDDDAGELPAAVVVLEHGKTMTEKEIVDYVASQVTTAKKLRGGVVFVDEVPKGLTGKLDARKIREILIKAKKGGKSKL
FLuc stim CS = firefly luciferase counter-screen for stimulation assays; ATPlite luciferase biochemical, luminescence, 10 min; 0 = ATP-free wells, 1 = DMSO control; 200,000 tested, under 10 active; activation factor at 10 µM; P08659;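 active = luciferase activation factor, scaled between plate controls, of at least 2 with compound at 10 µM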
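Assay system: Luciferase/luciferin detection reagent, cell-free biochemical luciferase assay / Also added: ATP substrate / Schedule: 10 min at ambient temperature / Measured by: luminescence measurement of luciferase light output / Benchmarks: low control with PBS replacing ATP, high control enzyme plus ATP without compound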
PPC-1+TRAIL kill = kills PPC-1 cancer cells in the presence of TRAIL; PPC-1 cells + TRAIL, ATPLite viability luminescence; cell killing (% activity), % at 4 µM or 5 µM; 0.41% of 220,000 active;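 active = cell killing above 50% in the first pass at 4 µM, then a duplicate retest at 5 µM averaging 50% or more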;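 also: plate controls were cells with TRAIL plus DMSO for no effect and medium-only wells lacking cells for full effect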
* = called active by the depositor; · = not tested or not shown.

SMILES	NF-kB expr up	APP 5'UTR act	C8 TRAIL sens	FLuc inh counter	FLuc stim CS	PPC-1+TRAIL kill
O=C(O)C1=CCC(c2ccc(Cl)c(Cl)c2)N(S(=O)(=O)c2ccc(F)cc2)C1c1cccc(F)c1 (centres undefined)	·	·	6.6	·	·	·
CCC(C)(C)c1ccc(OCCCC[n+]2ccccc2)c(C(C)(C)CC)c1	0.74	7.3	15.3	-8.3	1.1	51.1*
CCCCC1Cc2[nH]c(=S)[nH]c(=O)c2C(c2ccc(F)cc2)O1 (centres undefined)	·	·	-1.2	·	·	·
Cn1c(/N=C/c2cccs2)nc2ccccc21	0.59	-1.5	2.0	73.9*	0.3	30.7
Cc1ccc(CN2C(=O)c3ccccc3C2c2nnnn2C(C)C)cc1 (centres undefined)	·	·	-9.0	·	·	·
CC1(C(=O)NS(=O)(=O)c2cccc(F)c2)CCN1C(=O)CC1CCCC1 (centres undefined)	·	·	0.3	·	·	·
COCCNC(=O)C1(C)CCCN(C(=O)c2ccc(F)c(Cl)c2)C1 (centres undefined)	·	·	-1.7	·	·	·
c1ccc2c(c1)oc1c(Nc3ccc(CN4CCOCC4)cc3)ncnc12	0.41	187.1*	41.3	3.6	1	4.6
c1ccc(CCSc2nccn2-c2ccccc2)cc1	4.58*	125.8	11.4	10.7	0.9	16.0
CSc1ccc(/C=N/NC(=O)c2sccc2C)cc1	4.11*	219.1*	26.6	28.7	0.7	30.1
Cc1nn(-c2ccccc2)c(Cl)c1C(=O)NCC(=O)O	1.22	-21.5	-8.9	-5.8	1.1	9.7
Nc1ccc2oc(-c3ccccc3Cl)nc2c1	2.4	9.6	47.0	74.6*	0.3	42.2
CC(C)c1ccc(C(=O)N2CCCC(c3cc(C(=O)Nc4ccc5c(c4)OCO5)no3)C2)cc1 (centres undefined)	·	·	14.1	·	·	·
COc1cc(SC)ccc1C(=O)Nc1ccc(C)cc1C	3.98*	116.3	20.9	36.3	0.6	17.9
Cn1c(-c2ccccc2)c(Sc2ccccc2)c2cc(-c3ccc4[nH]ccc4c3)ccc21	·	·	4.0	·	·	·
CCOC(=O)N=Nc1c(O)n(CC(=O)OC)c2ccccc12	1.29	4.3	-1.3	-2.2	1	14.8
CCOC(=O)C1CCN(c2ncnc3c2oc2ccccc23)CC1	0.99	21.2	14.2	-0.6	1	-8.9
CN(C)CCNc1nc(Oc2cccc(F)c2)c2sccc2n1	·	·	9.3	·	·	·
COc1ccc(OC)c(NC(=O)CSc2ncnc3c2cnn3-c2ccccc2Cl)c1	3.3*	11.4	28.8	-3.1	1	23.5
Cc1nnc(SCc2nnc(-c3ccccc3Br)o2)n1-c1ccccc1	0.98	8.0	-8.3	-4.1	1	12.4
Cc1ccc(C(=O)Nc2ccc3ccccc3n2)cc1	·	·	49.8*	·	·	·
Cc1ccccc1C(=O)Nc1nnc(-c2ccco2)s1	3.72*	140.8*	29.4	41.8	0.6	25.3
CCS(=O)(=O)Nc1cccc(-c2nc3cccnc3s2)c1	·	·	-18.7	·	·	-6.1
COc1cc(SC)ccc1C(=O)Nc1ncc(Cl)cc1Cl	3.78*	142.0*	21.2	26.6	0.7	39.5
Cc1ccc(-c2nn3c(C)nnc3c3ccccc23)cc1S(=O)(=O)NCc1ccccc1	0.78	-20.0	52.3*	-7.9	1.1	-3.9
SMILES	NF-kB expr up	APP 5'UTR act	C8 TRAIL sens	FLuc inh counter	FLuc stim CS	PPC-1+TRAIL kill
CCCCOCCCNC(=O)C[C@@H]1C[C@@]2(C(=O)OC)CC(C)(C)CC=C2N(Cc2ccccc2)C1=O	·	·	18.7	·	·	·
O=C(NC(=S)N1CCN(c2ccc(C(F)(F)F)cc2[N+](=O)[O-])CC1)c1cccs1	0.96	6.7	50.6*	-8.8	1.1	15.9
Cc1cc2c(cc1C)-n1nnnc1C(N1CCN(CC(=O)NC(C)C)CC1)C(=O)N2 (centres undefined)	·	·	-6.1	·	·	·
Oc1ccc(/C=N/Nc2cccc3cccnc23)c(O)c1	11.3*	49.2	19.3	22.8	0.8	5.7
O=C(Nc1ccncc1)c1ccc2ccccc2c1	0.68	55.5	-1.8	13.8	0.9	13.4
Cc1c(C(=O)OC2CCCC2)[nH]c2c1C(=O)CC(c1ccco1)C2 (centres undefined)	4.34*	-93.9	20.4	-4.9	1	-15.6
O=C(Nc1ccc2ccccc2c1)c1ccc(Cl)cc1	·	·	57.5*	·	·	·
O=C(NC(=S)Nc1ccccn1)c1cncc(Br)c1	1.71	87.3	9.8	64.5*	0.4	12.3
COc1ccc(NC(=O)C(c2cc3ccccc3o2)n2c(=O)c(-c3cc4ccccc4[nH]3)nc3ccccc32)cc1 (centres undefined)	·	·	-13.9	·	·	·
CC(=O)Nc1ccc(-c2ccnc3c2CC(C(=O)NCc2ccco2)O3)cc1 (centres undefined)	·	·	5.7	·	·	·
Clc1ccc(-c2cn3c(n2)SCC3)cc1	4.76*	153.1*	7.6	24.3	0.8	-4.8
CC(C)NC(=O)C1(C)CN(S(C)(=O)=O)CC(=O)N1Cc1ccco1 (centres undefined)	·	·	10.0	·	·	·
